Reference: ChEMBL document CHEMBL4613292, “5,6-Dihydroxypyrimidine Scaffold to Target HIV-1 Nucleocapsid Protein” (ACS Med Chem Lett, 2020)
Active and inactive are the calls of the source. The calls are words filed in the database; no cut-off is given here.

Experiments:
[1] = (§1) Inhibition of HIV1 Nucleocapsid protein (11 to 55 residues) assessed as reduction in NC-induced cTAR DNA destabilization by measuring intrinsic fluorescence using Alexa488-5'-cTAR-3'-Dabcyl oligonucleotide as substrate at 20 degree C incubated for 15 mins by fluorescence assay; set-up: species or system Human immunodeficiency virus 1; conditions: read-out: IC50
Outline: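 Fluorescence NC-inhibition assay following destabilisation of cTAR DNA, the complement of the HIV-1 transactivation response element, dual-labelled with Alexa488 dye and Dabcyl quencher. NC protein at 1 μM, so the lowest measurable IC50 is 0.5 μM.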

[2] = Half life in C57BL/6 mouse at 2 mg/kg, iv or 5 mg/kg, po administered as single dose measured up to 24 hrs by LC-MS/MS analysis; assay type: ADME, organism-based; conditions: in vivo
Cytochrome P450 3A4 = Cytochrome P450 3A4 (Homo sapiens, UniProt P08684); experiment: Inhibition of human microsomal CYP3A4 expressed in baculovirus infected insect cells using luciferin-IPA as substrate preincubated with enzyme/substrate mixture for 30 mins followed by further incubation with NADPH for 30 mins by CYP450 luciferase Glo assay; assay type: ADME
[3] = Volume of distribution at steady state in C57BL/6 mouse at 2 mg/kg, iv or 5 mg/kg, po administered as single dose measured up to 24 hrs by LC-MS/MS analysis; assay type: ADME, organism-based; conditions: in vivo, read-out: Vdss
[4] = (§2) Selectivity index, ratio of CC50 for human HeLa cells assessed as reduction in cell viability to EC50 for wild-type HIV1 NL4-3 infected in human TZM-bl cells infected with supernatants from virus-infected human MT2 cells treated with compound for 48 to 72 hrs assessed as reduction in viral replication after 2 days by bright Glo-luciferase reporter gene assay based BiCycle assay; assay type: toxicity; conditions: read-out: Ratio CC50/EC50
Outline: (§3)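 Selectivity index is CC50 from the respective cytotoxicity assay (HeLa or PBMC) divided by EC50 from the two-round MT-2/TZM-bl NL4-3 assay.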

[5] = Cytotoxicity against human HeLa cells assessed as reduction in cell viability; assay type: cell-based
[6] = Half life in human plasma at 3 uM by LC-MS/MS analysis; assay type: ADME, cell-free
[7] = test system: Human immunodeficiency virus 1; experiment: as §2, with “Antiviral activity against” for “Selectivity index, ratio of CC50 for human HeLa cells assessed as reduction in cell viability to EC50 for”; assay type: functional, organism-based; conditions: Human immunodeficiency virus 1, NL4-3, TZM
Outline: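 Two-round cell assay over the full replication cycle: MT-2 T cells are infected with wild-type reference strain NL4-3 in the first round, and reporter TZM-bl cells are infected in the second round. Values are given as mean ± deviation.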

[8] = Cytotoxicity against phytohemagglutinin and interleukin-2-stimulated human PBMC cells assessed as reduction in cell viability measured after 7 days by MTS assay; assay type: cell-based
[9] = Half life in mouse plasma at 3 uM by LC-MS/MS analysis; assay type: ADME, cell-free
[10] = Selectivity index, ratio of CC50 for human PBMC cells stimulated with phytohemagglutinin and interleukin-2 assessed as reduction in cell viability measured after 7 days by MTS assay to EC50 for wild-type HIV1 NL4-3 infected in human TZM-bl cells infected with supernatants from virus-infected human MT2 cells treated with compound for 48 to 72 hrs assessed as reduction in viral replication after 2 days by bright Glo-luciferase reporter gene assay based BiCycle assay; assay type: toxicity; conditions: read-out: Ratio CC50/EC50; outline: as §3
[11] = Half life in human hepatocytes at 3 uM by LC-MS/MS analysis; assay type: ADME, cell-based, Hepatocyte
[12] = test system: Human immunodeficiency virus 1; experiment: Antiviral activity against PI-resistant HIV1 11808; assay type: functional, organism-based; conditions: Human immunodeficiency virus 1, 11808
[13] = test system: Human immunodeficiency virus 1; experiment: as §1, with “Ratio” for “Inhibition”, “of IC50 for NNRTI-resistant HIV1 12231 Nucleocapsid protein (11 to 55 residues) using Alexa488-5'-cTAR-3'-Dabcyl oligonucleotide as substrate to IC50 for” for “of”
[14] = test system: Human immunodeficiency virus 1; experiment: as §1, with “Ratio” for “Inhibition”, “of IC50 for NRTI-resistant HIV1 7401 Nucleocapsid protein (11 to 55 residues) using Alexa488-5'-cTAR-3'-Dabcyl oligonucleotide as substrate to IC50 for” for “of”
[15] = molecular target: Human immunodeficiency virus type 1 integrase (Human immunodeficiency virus 1) (UniProt Q7ZJM1); experiment: Inhibition of wild type recombinant HIV1 His6-tagged integrase expressed in Escherichia coli BL21 using 18 nucleotide 3'-biotin labeled DNA acceptor as substrate upto 10 uM preincubated for 1 hr followed by substrate addition and further incubated for 90 mins in presence of recombinant LEDGF/p75 by HTRF assay
[16] = molecular target: Voltage-gated inwardly rectifying potassium channel KCNH2 (Homo sapiens, UniProt Q12809); experiment: Displacement of Tracer Red from human ERG measured after 4 hrs by fluorescence polarization assay
[17] = test system: Human immunodeficiency virus 1; experiment: Antiviral activity against INI-resistant HIV1 11845; assay type: functional, organism-based; conditions: Human immunodeficiency virus 1, 11845
[18] = test system: Human immunodeficiency virus 1; experiment: Antiviral activity against NRTI-resistant HIV1 7401; assay type: functional, organism-based; conditions: Human immunodeficiency virus 1, 7401
[19] = Oral bioavailability in C57BL/6 mouse at 5 mg/kg administered as single dose measured up to 24 hrs by LC-MS/MS analysis; assay type: ADME, organism-based; conditions: in vivo
Outline: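 C57BL/6 mice were dosed 5 mg/kg orally, with a 2 mg/kg iv reference arm. Plasma was sampled at eight time points up to 24 h.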

Cytochrome P450 2D6 = Cytochrome P450 2D6 (Homo sapiens, UniProt P10635); experiment: Inhibition of human microsomal CYP2D6 expressed in baculovirus infected insect cells using luciferin-ME as substrate preincubated with enzyme/substrate mixture for 30 mins followed by further incubation with NADPH for 30 mins by CYP450 luciferase Glo assay; assay type: ADME
[20] = test system: Human immunodeficiency virus 1; experiment: as §1, with “Ratio” for “Inhibition”, “of IC50 for PI-resistant HIV1 11808 Nucleocapsid protein (11 to 55 residues) using Alexa488-5'-cTAR-3'-Dabcyl oligonucleotide as substrate to IC50 for” for “of”
[21] = Half life in mouse hepatocytes at 3 uM by LC-MS/MS analysis; assay type: ADME, cell-based, Hepatocyte
[22] = Clearance in C57BL/6 mouse at 2 mg/kg, iv or 5 mg/kg, po administered as single dose measured up to 24 hrs by LC-MS/MS analysis; assay type: ADME, organism-based; conditions: in vivo
[23] = test system: Human immunodeficiency virus 1; experiment: Antiviral activity against NNRTI-resistant HIV1 12231; assay type: functional, organism-based; conditions: Human immunodeficiency virus 1, 12231
Cytochrome P450 1A2 = molecular target: T1, Cytochrome P450 1A2 (Homo sapiens, UniProt P05177); experiment: Inhibition of human microsomal CYP1A2 expressed in baculovirus infected insect cells using luciferin-1A2 as substrate preincubated with enzyme-substrate mixture for 30 mins followed by further incubation with NADPH for 30 mins by CYP450 luciferase Glo assay; assay type: ADME
T1 sequence (P05177 whole entry): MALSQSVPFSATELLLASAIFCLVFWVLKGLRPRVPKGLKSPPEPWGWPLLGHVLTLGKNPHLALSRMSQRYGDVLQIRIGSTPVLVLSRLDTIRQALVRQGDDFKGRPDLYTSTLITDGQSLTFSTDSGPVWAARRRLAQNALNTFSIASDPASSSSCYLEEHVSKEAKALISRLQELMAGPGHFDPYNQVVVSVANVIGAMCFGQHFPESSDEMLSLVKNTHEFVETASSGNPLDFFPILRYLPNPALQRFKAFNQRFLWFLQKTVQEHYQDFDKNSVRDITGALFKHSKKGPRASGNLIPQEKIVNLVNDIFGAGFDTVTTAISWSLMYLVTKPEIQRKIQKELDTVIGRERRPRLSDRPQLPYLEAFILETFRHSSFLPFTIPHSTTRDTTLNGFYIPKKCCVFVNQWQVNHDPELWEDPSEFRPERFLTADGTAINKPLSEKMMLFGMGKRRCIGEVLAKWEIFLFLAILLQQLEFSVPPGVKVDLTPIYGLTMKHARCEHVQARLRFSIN

[24] = test system: Human immunodeficiency virus 1; experiment: as §1, with “Ratio” for “Inhibition”, “of IC50 for INI-resistant HIV1 11845 Nucleocapsid protein (11 to 55 residues) using Alexa488-5'-cTAR-3'-Dabcyl oligonucleotide as substrate to IC50 for” for “of”

Sequence of Human immunodeficiency virus type 1 integrase (Human immunodeficiency virus 1) (Q7ZJM1 as listed by the source): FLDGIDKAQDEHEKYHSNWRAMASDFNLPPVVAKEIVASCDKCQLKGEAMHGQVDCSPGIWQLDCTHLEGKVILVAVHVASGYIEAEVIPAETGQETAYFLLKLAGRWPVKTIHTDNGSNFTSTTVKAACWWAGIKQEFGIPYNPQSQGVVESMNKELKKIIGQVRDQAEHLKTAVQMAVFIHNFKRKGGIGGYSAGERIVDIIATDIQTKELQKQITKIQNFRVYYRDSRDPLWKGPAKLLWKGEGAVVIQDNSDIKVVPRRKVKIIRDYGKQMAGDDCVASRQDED
Sequence of Cytochrome P450 3A4 (P08684 whole entry): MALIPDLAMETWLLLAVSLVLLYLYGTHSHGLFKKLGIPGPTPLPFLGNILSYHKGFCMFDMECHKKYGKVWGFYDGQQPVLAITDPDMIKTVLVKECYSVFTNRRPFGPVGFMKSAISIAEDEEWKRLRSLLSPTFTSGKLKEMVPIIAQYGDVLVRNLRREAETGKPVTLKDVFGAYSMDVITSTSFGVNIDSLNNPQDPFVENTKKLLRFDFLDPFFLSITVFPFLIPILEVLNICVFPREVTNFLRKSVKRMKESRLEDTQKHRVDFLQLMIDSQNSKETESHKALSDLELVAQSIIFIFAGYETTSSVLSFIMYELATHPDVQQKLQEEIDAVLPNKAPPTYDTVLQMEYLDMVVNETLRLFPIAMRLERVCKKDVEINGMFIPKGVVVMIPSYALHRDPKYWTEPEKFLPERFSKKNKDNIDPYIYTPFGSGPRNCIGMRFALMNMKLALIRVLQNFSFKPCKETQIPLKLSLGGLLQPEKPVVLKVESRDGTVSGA
Sequence of Cytochrome P450 2D6 (P10635 whole entry, the tested form may be a part): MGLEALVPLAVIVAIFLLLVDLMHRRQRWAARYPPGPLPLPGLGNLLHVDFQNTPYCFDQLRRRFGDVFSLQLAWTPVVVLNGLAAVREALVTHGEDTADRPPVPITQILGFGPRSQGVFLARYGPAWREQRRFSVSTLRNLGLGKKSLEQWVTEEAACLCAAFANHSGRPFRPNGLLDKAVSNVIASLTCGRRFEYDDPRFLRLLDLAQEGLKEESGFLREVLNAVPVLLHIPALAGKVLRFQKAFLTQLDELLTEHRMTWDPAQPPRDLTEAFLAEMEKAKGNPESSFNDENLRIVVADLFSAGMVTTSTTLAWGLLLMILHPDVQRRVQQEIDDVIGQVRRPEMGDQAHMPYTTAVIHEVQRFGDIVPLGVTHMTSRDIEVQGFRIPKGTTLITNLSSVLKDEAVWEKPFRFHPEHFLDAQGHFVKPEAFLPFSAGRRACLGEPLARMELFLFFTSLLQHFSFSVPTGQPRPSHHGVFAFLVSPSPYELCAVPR
Sequence of Voltage-gated inwardly rectifying potassium channel KCNH2 (Q12809 whole entry): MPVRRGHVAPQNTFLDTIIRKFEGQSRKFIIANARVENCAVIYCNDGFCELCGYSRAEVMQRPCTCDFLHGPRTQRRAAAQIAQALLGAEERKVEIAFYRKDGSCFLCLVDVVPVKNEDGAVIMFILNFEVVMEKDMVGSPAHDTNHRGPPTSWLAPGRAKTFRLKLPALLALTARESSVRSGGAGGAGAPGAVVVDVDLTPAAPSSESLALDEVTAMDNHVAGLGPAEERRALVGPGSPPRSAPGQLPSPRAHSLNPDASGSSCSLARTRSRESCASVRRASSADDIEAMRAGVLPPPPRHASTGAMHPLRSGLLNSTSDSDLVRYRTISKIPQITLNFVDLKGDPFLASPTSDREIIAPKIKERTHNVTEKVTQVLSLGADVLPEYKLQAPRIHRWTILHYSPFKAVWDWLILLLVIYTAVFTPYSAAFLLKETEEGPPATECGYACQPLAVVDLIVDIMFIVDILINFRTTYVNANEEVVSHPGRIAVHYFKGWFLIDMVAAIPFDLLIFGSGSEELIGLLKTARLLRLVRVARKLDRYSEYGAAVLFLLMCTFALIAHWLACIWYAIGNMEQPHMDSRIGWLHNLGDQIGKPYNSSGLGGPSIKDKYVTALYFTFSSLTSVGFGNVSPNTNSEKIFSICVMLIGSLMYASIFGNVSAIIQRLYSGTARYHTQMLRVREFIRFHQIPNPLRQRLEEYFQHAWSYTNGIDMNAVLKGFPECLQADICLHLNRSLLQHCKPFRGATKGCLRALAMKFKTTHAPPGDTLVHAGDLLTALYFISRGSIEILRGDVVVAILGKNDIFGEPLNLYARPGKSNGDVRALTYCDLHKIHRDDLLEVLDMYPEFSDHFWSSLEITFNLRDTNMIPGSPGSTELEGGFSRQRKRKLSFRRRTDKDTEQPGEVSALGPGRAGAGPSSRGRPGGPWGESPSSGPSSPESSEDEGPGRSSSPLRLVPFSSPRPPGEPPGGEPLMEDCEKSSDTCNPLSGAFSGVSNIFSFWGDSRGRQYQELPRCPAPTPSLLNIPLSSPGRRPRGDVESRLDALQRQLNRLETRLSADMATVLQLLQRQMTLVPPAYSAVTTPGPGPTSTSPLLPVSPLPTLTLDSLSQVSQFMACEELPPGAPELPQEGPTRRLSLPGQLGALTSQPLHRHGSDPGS

For `COc1ccnc(-c2nc(O)c(O)c(C(=O)N[C@H](C)C3CCCCC3)n2)c1`, the IC50 [1] was 22 µM, the half-life [2] was 1.4 h and the IC50 (Cytochrome P450 3A4) was > 30 µM. For the same molecule, the Vd [3] was 0.8 L/kg, the selectivity ratio [4] was 75 and the CC50 [5] was 3 µM. For the same molecule, the half-life at 3 µM [6] was > 6 h, the EC50 [7] was 0.04 µM and the CC50 at 168 h [8] was 2.7 µM. For the same molecule, the half-life at 3 µM [9] was > 24 h, the selectivity ratio at 7 days [10] was 75 and the half-life at 3 µM [11] was > 4 h. It also gave an EC50 [12] of 0.056 µM, a Ratio IC50 [13] of 2.8 and a Ratio IC50 [14] of 0.8. For the same molecule, the inhibition [15] was “inactive”, the IC50 [16] was > 30 µM and the EC50 [17] was 0.09 µM. The EC50 [18] was 0.031 µM, the bioavailability [19] was 25% and the IC50 (Cytochrome P450 2D6) was > 30 µM. For the same molecule, the Ratio IC50 [20] was 1.4, the half-life at 3 µM [21] was 1.9 h and the clearance [22] was 33.1 mL/min/kg. The EC50 [23] was 0.11 µM, the IC50 (Cytochrome P450 1A2) was > 30 µM and the Ratio IC50 [24] was 2.3.
